Laboratory results reported in ChEMBL document CHEMBL1629444, “DNA-dependent protein kinase (DNA-PK) inhibitors. Synthesis and biological activity of quinolin-4-one and pyridopyrimidin-4-one surrogates for the chromen-4-one chemotype” (J Med Chem, 2010).

What was measured:
[1] = Inhibition of DNA-PK isolated from human HeLa cell extract assessed as reduction in p53 Ser15 phosphorylation by chemiluminescence assay; assay type: cell-free
[2] = test system: HeLa; assay: Potentiation of ionizing radiation-induced cytotoxicity in human HeLa cells assessed as dose modification ratio at 0.5 uM pretreated 1 hr before 2 Gy ionizing radiation by Giemsa staining relative untreated control; assay type: functional
Outline: (§1)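 HeLa cells seeded in six-well dishes and left overnight at 37 °C/5% CO2. Compound or vehicle given 1 h before a single 2 Gy X-ray dose, then incubated overnight. Medium replaced without compound and cells grown 6-8 days. Colonies Giemsa-stained and counted automatically. DMR is % survival at 2 Gy without compound divided by % survival at 2 Gy with compound.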

[3] = test system: HeLa; assay: Potentiation of ionizing radiation-induced cytotoxicity in human HeLa cells assessed as dose modification ratio at 0.1 uM pretreated 1 hr before 2 Gy ionizing radiation by Giemsa staining relative untreated control; assay type: functional; outline: as §1

Row | Structure (SMILES) | IC50 [1] | Ratio [2] | Ratio [3]
1 | O=C(CCN1CCOCC1)Nc1ccc(-c2cccn3c(=O)cc(N4CCOCC4)nc23)c2sc3ccccc3c12 | 86 nM | 6.2 | 6.2
2 | O=C(CN1CCOCC1)Nc1ccc(-c2cccn3c(=O)cc(N4CCOCC4)nc23)c2oc3ccccc3c12 | 59 nM | 2.3 | 1.4
3 | O=C(CCN1CCOCC1)Nc1ccc(-c2cccn3c(=O)cc(N4CCOCC4)nc23)c2oc3ccccc3c12 | 77 nM | 6.3 | 1.3
4 | O=C(CCN1CCCCCC1)Nc1ccc(-c2cccc3c(=O)cc(N4CCOCC4)[nH]c23)c2sc3ccccc3c12 | 141 nM | 2.2 | 
5 | CCN1CCN(CC(=O)Nc2ccc(-c3cccc4c(=O)cc(N5CCOCC5)[nH]c34)c3sc4ccccc4c23)CC1 | 61 nM | 3.4 | 
6 | NCC(=O)Nc1ccc(-c2cccc3c(=O)cc(N4CCOCC4)[nH]c23)c2sc3ccccc3c12 | 198 nM | 2.6 | 
7 | CN1CCN(CC(=O)Nc2ccc(-c3cccc4c(=O)cc(N5CCOCC5)[nH]c34)c3sc4ccccc4c23)CC1 | 43 nM | 2.5 | 
8 | O=C(CCNCC1CCCO1)Nc1ccc(-c2cccn3c(=O)cc(N4CCOCC4)nc23)c2oc3ccccc3c12 (stereo not drawn) | 75 nM | 7.4 | 1.3
9 | O=c1cc(N2CCOCC2)nc2c3ccccc3ccn12 | 280 nM |  | 
10 | COCCN1CCN(CC(=O)Nc2ccc(-c3cccc4c(=O)cc(N5CCOCC5)[nH]c34)c3oc4ccccc4c23)CC1 | 68 nM | 1.4 | 1.1
11 | C[C@@H]1CN(CCC(=O)Nc2ccc(-c3cccn4c(=O)cc(N5CCOCC5)nc34)c3oc4ccccc4c23)C[C@H](C)O1 | 70 nM | 4.1 | 0.9
12 | CC(C)NC(=O)CN1CCN(CC(=O)Nc2ccc(-c3cccc4c(=O)cc(N5CCOCC5)[nH]c34)c3oc4ccccc4c23)CC1 | 55 nM | 1.6 | 1.4
13 | O=C(CN1CCN(CCO)CC1)Nc1ccc(-c2cccc3c(=O)cc(N4CCOCC4)[nH]c23)c2oc3ccccc3c12 | 39 nM | 1.5 | 1.3
14 | C[C@@H]1CN(CC(=O)Nc2ccc(-c3cccc4c(=O)cc(N5CCOCC5)[nH]c34)c3oc4ccccc4c23)C[C@H](C)O1 | 37 nM | 1.6 | 1.1
15 | O=c1cc(N2CCOCC2)oc2c1ccc1ccccc12 | 230 nM |  | 
16 | O=C(CCN1CCCCC1)Nc1ccc(-c2cccc3c(=O)cc(N4CCOCC4)[nH]c23)c2oc3ccccc3c12 | 314 nM | 1.1 | 1
17 | O=C(CN1CCN(CCOCCO)CC1)Nc1ccc(-c2cccn3c(=O)cc(N4CCOCC4)nc23)c2sc3ccccc3c12 | 51 nM | 8.3 | 1
18 | C[C@@H]1CN(CCC(=O)Nc2ccc(-c3cccc4c(=O)cc(N5CCOCC5)[nH]c34)c3oc4ccccc4c23)C[C@H](C)O1 | 151 nM | 0.9 | 0.8
19 | O=C(CCN1CCCCC1)Nc1ccc(-c2cccc3c(=O)cc(N4CCOCC4)[nH]c23)c2sc3ccccc3c12 | 51 nM | 2.9 | 
20 | O=C(CN1CCN(c2ccccn2)CC1)Nc1ccc(-c2cccn3c(=O)cc(N4CCOCC4)nc23)c2sc3ccccc3c12 | 175 nM | 3.9 | 
21 | O=C(CN1CCNCC1)Nc1ccc(-c2cccc3c(=O)cc(N4CCOCC4)[nH]c23)c2sc3ccccc3c12 | 133 nM | 2.2 | 
22 | O=C(CN1CCOCC1)Nc1ccc(-c2cccc3c(=O)cc(N4CCOCC4)[nH]c23)c2oc3ccccc3c12 | 112 nM | 1.6 | 1.1
23 | O=C(CCNCC1CCCO1)Nc1ccc(-c2cccc3c(=O)cc(N4CCOCC4)[nH]c23)c2sc3ccccc3c12 (stereo not drawn) | 102 nM | 2.1 | 
24 | O=C(CCNCC1CCCO1)Nc1ccc(-c2cccn3c(=O)cc(N4CCOCC4)nc23)c2sc3ccccc3c12 (stereo not drawn) | 77 nM | 4.3 | 4.3
25 | O=C(CCN1CCOCC1)Nc1ccc(-c2cccc3c(=O)cc(N4CCOCC4)[nH]c23)c2sc3ccccc3c12 | 179 nM | 2.8 | 
26 | O=C(CN1CCOCC1)Nc1ccc(-c2cccc3c(=O)cc(N4CCOCC4)[nH]c23)c2sc3ccccc3c12 | 60 nM | 3.1 | 
27 | CN1CCN(CC(=O)Nc2ccc(-c3cccc4c(=O)cc(N5CCOCC5)[nH]c34)c3oc4ccccc4c23)CC1 | 116 nM | 1.6 | 1.2
28 | CCN1CCN(CC(=O)Nc2ccc(-c3cccc4c(=O)cc(N5CCOCC5)[nH]c34)c3oc4ccccc4c23)CC1 | 77 nM | 3.6 | 1.2
29 | O=C(CNCCCN1CCOCC1)Nc1ccc(-c2cccc3c(=O)cc(N4CCOCC4)[nH]c23)c2sc3ccccc3c12 | 64 nM | 4 | 

Further molecules by falling IC50 [1], results first:

Row | IC50 [1] | Structure (SMILES) | Ratio [2] | Ratio [3]
30 | 36 nM | CC(C)NC(=O)CN1CCN(CC(=O)Nc2ccc(-c3cccn4c(=O)cc(N5CCOCC5)nc34)c3oc4ccccc4c23)CC1 | 13 | 1.7
31 | 33 nM | COCCN1CCN(CC(=O)Nc2ccc(-c3cccc4c(=O)cc(N5CCOCC5)[nH]c34)c3sc4ccccc4c23)CC1 | 8.2 | 1.2
32 | 32 nM | CC(=O)N1CCN(CCC(=O)Nc2ccc(-c3cccn4c(=O)cc(N5CCOCC5)nc34)c3sc4ccccc4c23)CC1 | 2.1 | 2.1
33 | 30 nM | CN1CCN(CC(=O)Nc2ccc(-c3cccn4c(=O)cc(N5CCOCC5)nc34)c3oc4ccccc4c23)CC1 | 4.3 | 1.1
34 | 29 nM | O=C(CCNCCCN1CCOCC1)Nc1ccc(-c2cccn3c(=O)cc(N4CCOCC4)nc23)c2sc3ccccc3c12 | 1.7 | 1.7
35 | 29 nM | CCN1CCN(CC(=O)Nc2ccc(-c3cccn4c(=O)cc(N5CCOCC5)nc34)c3oc4ccccc4c23)CC1 | 6.4 | 1.1
36 | 29 nM | O=C(CN(CCO)CCO)Nc1ccc(-c2cccn3c(=O)cc(N4CCOCC4)nc23)c2sc3ccccc3c12 | 3.8 | 1.1
37 | 28 nM | O=C(CCN1CCCCC1)Nc1ccc(-c2cccn3c(=O)cc(N4CCOCC4)nc23)c2sc3ccccc3c12 | 14.3 | 14.3
38 | 27 nM | C[C@@H]1CN(CCC(=O)Nc2ccc(-c3cccn4c(=O)cc(N5CCOCC5)nc34)c3sc4ccccc4c23)C[C@H](C)O1 | 4.6 | 4.6
39 | 25 nM | O=C(CN1CCNCC1)Nc1ccc(-c2cccn3c(=O)cc(N4CCOCC4)nc23)c2sc3ccccc3c12 | 6.2 | 1.5
40 | 25 nM | CC(C)NC(=O)CN1CCN(CC(=O)Nc2ccc(-c3cccn4c(=O)cc(N5CCOCC5)nc34)c3sc4ccccc4c23)CC1 | 7.3 | 
41 | 24 nM | CN1CCN(CC(=O)Nc2ccc(-c3cccn4c(=O)cc(N5CCOCC5)nc34)c3sc4ccccc4c23)CC1 | 9.2 | 2.4
42 | 22 nM | COCCN1CCN(CC(=O)Nc2ccc(-c3cccn4c(=O)cc(N5CCOCC5)nc34)c3sc4ccccc4c23)CC1 | 14.4 | 4
43 | 21 nM | CC(=O)N1CCN(CCC(=O)Nc2ccc(-c3cccc4c(=O)cc(N5CCOCC5)[nH]c34)c3sc4ccccc4c23)CC1 | 2.6 | 
44 | 21 nM | O=C(CCN1CCCCC1)Nc1ccc(-c2cccn3c(=O)cc(N4CCOCC4)nc23)c2oc3ccccc3c12 | 1 | 2.5
45 | 19 nM | O=C(CN1CCN(CCO)CC1)Nc1ccc(-c2cccn3c(=O)cc(N4CCOCC4)nc23)c2sc3ccccc3c12 | 13.6 | 1.4
46 | 19 nM | O=C(CN1CCN(c2ccccn2)CC1)Nc1ccc(-c2cccc3c(=O)cc(N4CCOCC4)[nH]c23)c2sc3ccccc3c12 | 5.8 | 
47 | 18 nM | CCN1CCN(CC(=O)Nc2ccc(-c3cccn4c(=O)cc(N5CCOCC5)nc34)c3sc4ccccc4c23)CC1 | 7.7 | 1.4
48 | 18 nM | O=C(CN1CCN(CCO)CC1)Nc1ccc(-c2cccc3c(=O)cc(N4CCOCC4)[nH]c23)c2sc3ccccc3c12 | 2.1 | 
49 | 17 nM | O=C(CN1CCN(CCO)CC1)Nc1ccc(-c2cccn3c(=O)cc(N4CCOCC4)nc23)c2oc3ccccc3c12 | 5.8 | 1.3
50 | 15 nM | C[C@@H]1CN(CC(=O)Nc2ccc(-c3cccn4c(=O)cc(N5CCOCC5)nc34)c3oc4ccccc4c23)C[C@H](C)O1 | 3 | 1
51 | 14 nM | C[C@@H]1CN(CCC(=O)Nc2ccc(-c3cccc4c(=O)cc(N5CCOCC5)[nH]c34)c3sc4ccccc4c23)C[C@H](C)O1 | 2.2 | 
52 | 12 nM | COc1ccc(CNCCC(=O)Nc2ccc(-c3cccn4c(=O)cc(N5CCOCC5)nc34)c3sc4ccccc4c23)cc1 | 6.7 | 6.7
53 | 8 nM | O=C(CN1CCOCC1)Nc1ccc(-c2cccn3c(=O)cc(N4CCOCC4)nc23)c2sc3ccccc3c12 | 9.9 | 3.5
54 | 7 nM | C[C@@H]1CN(CC(=O)Nc2ccc(-c3cccn4c(=O)cc(N5CCOCC5)nc34)c3sc4ccccc4c23)C[C@H](C)O1 | 15.1 | 
55 | 6 nM | CCN1CCN(CC(=O)Nc2ccc(-c3cccc4c(=O)cc(N5CCOCC5)oc34)c3sc4ccccc4c23)CC1 |  | 3.2
